The source made the active and inactive calls. The calls are words filed in the database; no cut-off is given here.

Consider 15 molecules from ChEMBL document CHEMBL1149868, “Synthesis and in vitro anti-leishmanial activity of 1-[5-(5-nitrofuran-2-yl)-1,3,4-thiadiazol-2-yl]- and 1-[5-(5-nitrothiophen-2-yl)-1,3,4-thiadiazol-2-yl]-4-aroylpiperazines” (Bioorg Med Chem, 2008).

Series [1] in a line: Cytotoxicity against mouse macrophages assessed as cell death at 28.26 uM after 24 hrs by MTT colorimetric assay. Type of series: cell-based. Conditions: macrophage.
Series [2] can be described thus: Partition coefficient, log p of the compound. Type of series: physicochemical. Particulars: octanol/water.
The subject of series [3] is Leishmania major. Briefly: Antileishmanial activity against Leishmania major MRHO/IR/75/ER promastigotes by MTT assay. Type of series: functional, organism-based. The essentials:
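L. major MRHO/IR/75/ER promastigotes from early log phase, 2×10^6/mL, in phenol red free RPMI 1640 with 10% FBS, 2 mM glutamine, pH ~7.2 and antibiotics. Exposed to serial drug dilutions for 24 h at 25 °C. MTT (0.5 mg/mL) added for 4 h at 37 °C, pellet dissolved in DMSO, A492 read. Two or more independent experiments in triplicate; IC50 by linear regression, means ± SD.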
(In general: Formazan colour is commonly taken as a measure of viable cells.)

Series [4] in a line: Cytotoxicity against mouse macrophages assessed as cell death at >50 uM after 24 hrs by MTT colorimetric assay. The format is cell-based. Particulars: macrophage.
The test system of series [5] is Leishmania major. Briefly: Antileishmanial activity against Leishmania major amastigotes in mouse macrophages assessed as decrease in infectivity index after 24 hrs. The format is functional, organism-based.
Series [6] has as its system Leishmania major. In words: Antileishmanial activity against Leishmania major amastigotes assessed as decrease in infectivity in mouse macrophages after 24 hrs. Type of series: functional, organism-based.
A short description of series [7]: Cytotoxicity against mouse macrophages assessed as cell death at 11.75 uM after 24 hrs by MTT colorimetric assay. The format is cell-based. Conditions: macrophage.
For series [8], the system named is Leishmania major. In words: Antileishmanial activity against Leishmania major MRHO/IR/75/ER amastigotes by Giemsa staining.
Series [9] in a line: Cytotoxicity against mouse macrophages assessed as cell death at 10.73 uM after 24 hrs by MTT colorimetric assay. The format is cell-based. Conditions: macrophage.
The nature of series [10]: Cytotoxicity against mouse macrophages assessed as cell death at 26.22 uM after 24 hrs by MTT colorimetric assay. The format is cell-based. Conditions: macrophage.
Series [11] in a line: Cytotoxicity against mouse macrophages assessed as cell death at 25 uM after 24 hrs by MTT colorimetric assay. Conditions: macrophage. The format is cell-based.
A short description of series [12]: Cytotoxicity against mouse macrophages assessed as cell death at 24.11 uM after 24 hrs by MTT colorimetric assay. Type of series: cell-based. Conditions: macrophage.
Series [13] can be described thus: Cytotoxicity against mouse macrophages assessed as cell death at 13.19 uM after 24 hrs by MTT colorimetric assay. Type of series: cell-based. Conditions: macrophage.
The nature of series [14]: Cytotoxicity against mouse macrophages assessed as cell death at 11.69 uM after 24 hrs by MTT colorimetric assay. Type of series: cell-based. Conditions: macrophage.
Series [15] can be described thus: Cytotoxicity against mouse macrophages assessed as cell death at 24.69 uM after 24 hrs by MTT colorimetric assay. The format is cell-based. Conditions: macrophage.
Series [16] can be described thus: Cytotoxicity against mouse macrophages assessed as cell death at 30 uM after 24 hrs by MTT colorimetric assay. The format is cell-based. Conditions: macrophage. The method in brief: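 Mouse peritoneal macrophages were seeded at 2×10^5 cells/well and allowed to adhere. Medium was then replaced with compound-containing medium and cells were incubated 24 h at 37 °C in humidified 5% CO2. Controls received medium plus DMSO. Viability was read by MTT. % cell death = (control viability − treated viability)/control viability. Values are means ± SD.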

A short description of series [17]: Cytotoxicity against mouse macrophages assessed as cell death at 13.11 uM after 24 hrs by MTT colorimetric assay. Type of series: cell-based. Particulars: macrophage.
The nature of series [18]: Cytotoxicity against mouse macrophages assessed as cell death at 19.18 uM after 24 hrs by MTT colorimetric assay. The format is cell-based. Conditions: macrophage.
The nature of series [19]: Cytotoxicity against mouse macrophages assessed as cell death at 34.44 uM after 24 hrs by MTT colorimetric assay. The format is cell-based. Particulars: macrophage.
A short description of series [20]: Cytotoxicity against mouse macrophages assessed as cell death at 23.78 uM after 24 hrs by MTT colorimetric assay. The format is cell-based. Particulars: macrophage.

The term logP denotes the decadic logarithm of the partition coefficient of the neutral form, usually between octanol and water. High values mean a more lipophilic compound, low ones a more hydrophilic compound. The term IC50 denotes the concentration that inhibits the measured activity by half. A higher IC50 goes with lower potency. In the case of `O=C(c1cccs1)N1CCN(c2nnc(-c3ccc([N+](=O)[O-])s3)s2)CC1`, the Activity in series [1] was 8.7%. The logP in [2] came to 1.13. Further, in the series on Leishmania major [3], the IC50 was 28.3 µM.
`O=C(c1cccc(Cl)c1)N1CCN(c2nnc(-c3ccc([N+](=O)[O-])s3)s2)CC1`: the Activity in series [4] is 5.5%. This molecule came in with a logP in series [2] of 2.29. The molecule also registered an IC50 in the series with Leishmania major [3] of more than 50 µM.
With `O=C(c1ccc(Cl)s1)N1CCN(c2nnc(-c3ccc([N+](=O)[O-])o3)s2)CC1`, the result with Leishmania major [5], with Leishmania major [6] and in the series on Leishmania major [8] was Active. The Activity in series [7] came to 7.6%. In series [2], this molecule had a logP of 1.92. The molecule further came in with an IC50 in the series with Leishmania major [3] of 11.8 µM.
In the case of `O=C(c1ccccc1Cl)N1CCN(c2nnc(-c3ccc([N+](=O)[O-])o3)s2)CC1`, the result in the series with Leishmania major [5], with Leishmania major [6] and with Leishmania major [8] was Active. Moreover, the Activity in [9] was found to be 8.7%. The molecule also had a logP in [2] of 1.95. The molecule further yielded an IC50 in the series on Leishmania major [3] of 10.7 µM.
Take `O=C(c1ccc(Cl)cc1)N1CCN(c2nnc(-c3ccc([N+](=O)[O-])o3)s2)CC1`: the Activity in [10] worked out at 9.7%. Besides, the logP in series [2] was found to be 1.95. Besides, in the series with Leishmania major [3], the IC50 stood at 26.2 µM.
Take `O=C(c1ccccc1)N1CCN(c2nnc(-c3ccc([N+](=O)[O-])s3)s2)CC1`: the Activity in [11] is given as 8.9%. For the same molecule, in [2], the logP was determined as 2.52. The IC50 with Leishmania major [3] came to 25 µM.
With `O=C(c1ccc(Cl)cc1)N1CCN(c2nnc(-c3ccc([N+](=O)[O-])s3)s2)CC1`, the Activity in series [12] was determined as 7.2%. This molecule showed a logP in series [2] of 2.29. In the series on Leishmania major [3], this molecule yielded an IC50 of 24.1 µM.
Take `O=C(c1cccc(Cl)c1)N1CCN(c2nnc(-c3ccc([N+](=O)[O-])o3)s2)CC1`: the outcome in the series with Leishmania major [5], in the series on Leishmania major [6] and in the series with Leishmania major [8] was Active. In series [2], the logP was 1.95. In addition, the Activity in series [13] stood at 9.7%. This molecule also yielded an IC50 in the series on Leishmania major [3] of 13.2 µM.
As for `O=C(c1ccccc1)N1CCN(c2nnc(-c3ccc([N+](=O)[O-])o3)s2)CC1`, the result with Leishmania major [5], in the series with Leishmania major [6] and with Leishmania major [8] was Active. For the same molecule, the Activity in series [14] stood at 7.1%. For the same molecule, the logP in series [2] came out at 2.17. For the same molecule, 11.7 µM corresponded to half-maximal inhibition in the series with Leishmania major [3] (IC50).
In series [2], `O=C(c1ccc(Br)s1)N1CCN(c2nnc(-c3ccc([N+](=O)[O-])s3)s2)CC1` had a logP of 2.57. Moreover, the IC50 in the series with Leishmania major [3] stood at 24.7 µM. The Activity in series [15] amounted to 9.2%.
In the case of MEGLUMINE ANTIMONATE, the Activity in series [16] came to 40.4%.
Take `O=C(c1ccc(Br)s1)N1CCN(c2nnc(-c3ccc([N+](=O)[O-])o3)s2)CC1`: the result in the series on Leishmania major [5], with Leishmania major [6] and with Leishmania major [8] was Active. The logP in series [2] worked out at 2.22. This molecule displayed an IC50 in the series on Leishmania major [3] of 13.1 µM. Moreover, in series [17], the Activity is listed as 7.7%.
With `O=C(c1cccs1)N1CCN(c2nnc(-c3ccc([N+](=O)[O-])o3)s2)CC1`, in series [2], the logP was 0.78. Half-maximal inhibition in the series on Leishmania major [3] (IC50) was put at 19.2 µM. Also, in [18], the Activity is on record as 2.4%.
With `O=C(c1ccccc1Cl)N1CCN(c2nnc(-c3ccc([N+](=O)[O-])s3)s2)CC1`, in [19], the Activity was 6.1%. Further, the logP in [2] was determined as 2.29. The same molecule yielded an IC50 in the series on Leishmania major [3] of 34.4 µM.
Consider `O=C(c1ccc(Cl)s1)N1CCN(c2nnc(-c3ccc([N+](=O)[O-])s3)s2)CC1`, for which the logP in [2] was 2.27. Moreover, in series [20], the Activity is reported as 9.8%. Besides, in the series on Leishmania major [3], the 50% inhibitory concentration (IC50) is 23.8 µM.
